# Screening results from PubChem.
# Lmaj promast = inhibitors of Leishmania major promastigote growth | Leishmania major promastigotes, resazurin fluorescence viability | inhibition, % at 10 µM | 9% of 200,000 active | AID 1063; in the data active = inhibition above about 50%;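 also: promastigotes grown with compound for 44 hours at 28 °C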
# Redox H2O2 prof = compounds producing H2O2 with reducing agent – biochemical, NIH compound library profiling, artefact control for MLSCN library redox annotation, primary screen; DTT-dependent redox cycling H2O2, phenol red/HRP absorbance; 100% = 100 µM peroxide control, 0% = buffer; activation, % at 10 µM; 0.03% of 200,000 active;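 active = activation of at least 50% relative to the plate's high and low controls in the primary single-dose screen; inactive = activation below 50%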;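 also: compound incubated with DTT at 0.8 mM final as the reducing agent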
# T cruzi inh = T. cruzi replication inhibition | T. cruzi beta-gal in NIH3T3, luminescence, 90 h | inhibition, % (no concentration beside the values) | 1.4% of 300,000 active;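 active = mean inhibition across valid replicates above about 55%, limit read from the data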;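 also: signal also drops with host cell toxicity which is not excluded here; 0% = plate median of DMSO wells and 100% = zero luminescence signal; higher percent means less beta-gal luminescence so fewer parasites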
#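 Read-out: Parasite load inhibition, % | Test system: Mouse NIH/3T3 fibroblasts infected with β-gal-expressing T. cruzi Tulahuen C4 | Amount: 5,000 cells/well | Medium: DMEM, 2% fetal bovine serum | Signal: GalScreen β-gal luminescence, detergent lysis, 60 min | Timing: 3 h attach, ≥90 h co-culture | Also added: Tulahuen C4 trypomastigotes, 5000/well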
# MPTP block = blocks calcium-induced mitochondrial swelling; isolated mouse mitochondria, Ca2+ swelling absorbance, 30 min; inhibition, % at 10 µM; 1.4% of 360,000 active; AID 602449;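 active = inhibition of 50% or more, scaled per plate between neutral and stimulator controls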;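 also: 0% = DMSO wells given calcium and 100% = 1 mM EGTA wells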
# Lipid droplet = hepatic lipid droplet formation modulation; AML12 mouse hepatocytes, oleate lipid droplets, BODIPY imaging; inhibition, % at 6.5 µM; 0.4% of 240,000 active; AID 1656;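 active = lipid droplet intensity inhibited by at least 50%, with more than 500 cells counted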
#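 Assay system: AML12 mouse liver cells | Compound: 6.5 µM single-point dosing | Schedule: Overnight exposure | Technique: Fluorescence imaging, 20x objective, two fields per well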
# Numbers without * were called inactive; x = no result shown. Shown is part of a subset that was picked to be rich in hits.
SMILES,Lmaj promast,Redox H2O2 prof,T cruzi inh,MPTP block,Lipid droplet
COc1ccc(C(O)(C(=O)NNc2ccc(C)cc2)c2cccs2)cc1 (stereo unspecified),17,0,-30,-1,-10
COc1ccc2c(c1)CSC(c1ccccc1)C2=O (stereo unspecified),x,x,x,-1,x
O=c1cc(CSc2nnc(Nc3ccccc3)s2)nc2sccn12,1,-1,x,-2,23
CN(C)CCNC(=O)Cc1c(C(=O)O)n(C)c2ccccc12,94*,2,x,x,x
Cc1cc(C)c2nc(N(CCCN(C)C)C(=O)c3ccc(S(=O)(=O)N4CC(C)OC(C)C4)cc3)sc2c1 (stereo unspecified),x,x,59*,6,x
OC[C@@H]1CN(Cc2cccs2)C[C@H](n2cnc3c(NCc4ccco4)ncnc32)O1,x,x,x,0,x
CCCCOc1ccc(C(=O)N/N=C/c2ccc(OCCN3CCCCC3)c(OC)c2)cc1,100*,0,34,-1,5
N#Cc1cn(N2CCCCC2)c(=O)[nH]c1=O,x,x,-4,0,x
CN(C)c1ccc(-c2nc3ccccn3c2/N=C/c2ccc(Br)cc2)cc1,99*,0,22,6,4
CCn1cc(C(=O)N(C)CC(OC)OC)c(=O)c2cc(S(=O)(=O)N3CCOCC3)ccc21,x,x,-14,-1,-4
CCN(CC)S(=O)(=O)c1cc(C)ccc1SC,-3,0,8,0,-22
O=C(Nc1cccc2cccnc12)c1ccc2sc([C@@H]3O[C@H](CO)[C@H](O)[C@H](O)[C@H]3O)nc2c1,x,x,x,-2,x
CCN(CC)Cc1c(O)ccc2c([N+](=O)[O-])c(C)n(-c3ccc(OC)cc3)c12,69*,1,1,1,-6
COc1ccc(NS(=O)(=O)c2ccc3ccccc3c2)c2ncccc12,x,x,57*,-2,-6
C=C(C)c1cccc(C(C)(C)NC(=O)NC(c2ccccc2)c2ccc(OC)cc2)c1 (stereo unspecified),98*,-1,1,1,7
COC(=O)/C=C/c1ccc2c(c1)OCO2,-5,0,-7,0,x
COc1ccc(NC(=O)CSc2ncn(-c3ccccc3)n2)cc1Cl,2,1,-9,-1,-4
Cc1ccc(C)c(N(CC(=O)NCc2ccco2)C(=O)CCC(=O)Nc2nccs2)c1,x,x,-16,1,-7
Cc1cc(Br)ccc1NC(=S)NCCc1ccccc1,x,x,x,7,-20
O=C(NC1CCN(Cc2ccccc2)CC1)C12CC3CC(CC(C3)C1)C2,88*,0,43,-2,26
O=C(NCc1ccc2c(c1)OCO2)Nc1ccc(Cl)cc1,x,x,-7,2,-3
CCc1cccc(CC)c1NC(=S)N1CCn2cccc2C1c1cccnc1 (stereo unspecified),83*,1,48,0,-16
Cc1ccc(C(=O)OCn2ncc(Cl)c(Cl)c2=O)cc1,101*,1,50,0,x
COc1cccc(N2CCN(c3nc(C)cc(C)c3C#N)CC2)c1,x,x,4,0,8
COc1cccc(C2NC(=O)c3ccccc3O2)c1OCc1ccccc1F (stereo unspecified),84*,0,-7,-3,-8
SMILES,Lmaj promast,Redox H2O2 prof,T cruzi inh,MPTP block,Lipid droplet
CCc1ccc(OCC(O)CN2CCN(c3ccccc3)CC2)cc1 (stereo unspecified),94*,-1,8,0,x
Cn1c(-c2c(N)n(CCCc3ccccc3)c3nc4ccccc4nc23)nc2ccccc21,98*,2,71*,2,x
CCn1c(/C=C/Nc2ccccc2)[n+](CC)c2cc(Cl)c(Cl)cc21,100*,0,-23,10,-46
COCCCn1c(N)c(-c2nc3ccccc3n2C)c2nc3ccccc3nc21,37,0,20,-2,5
Cc1ccc(S(=O)(=O)N2CCN(C(=O)COC(=O)CSc3ccc(C)c(C)c3)CC2)c(C)c1,x,x,x,0,x
CN1CCN(C(=S)Nc2ccc(Cl)c(Cl)c2)CC1,67*,-1,4,-1,2
O=C1C(Cl)=C(N2CCN(c3ccccc3[N+](=O)[O-])CC2)C(=O)c2ccccc21,100*,2,0,6,-26
O=C(c1ccc(F)cc1)C(CCCCCC(CN1CCOCC1)C(=O)c1ccc(F)cc1)CN1CCOCC1 (stereo unspecified),99*,1,11,x,x
CCCOC(=O)C[N+](C)(C)CCOC1CC2CCC1(C)C2(C)C (stereo unspecified),x,x,38,0,-8
O=C(CN(C(=O)CSc1nnc(COc2ccccc2)o1)c1ccc(F)cc1)NC1CCCCC1,52*,1,21,0,4
CC(C)(C)NC(=O)C(c1c[nH]c2ccccc12)N(C(=O)Cn1nnc(-c2ccc(Cl)cc2)n1)c1ccccc1F (stereo unspecified),51*,1,55*,0,-4
CCOc1ccccc1N(CC(=O)Nc1cc(OC)ccc1OC)S(C)(=O)=O,84*,0,-8,0,-12
CCn1c(NCc2ccc(OC)cc2)nc2ccccc21,x,x,-6,2,0
Cc1cccc(CC2CC(=O)N(CCc3ccc4c(c3)OCO4)C2=O)c1 (stereo unspecified),1,0,11,1,-14
COc1ccc(-c2nnc3n2N=C(c2ccccc2)CS3)cc1OC,x,x,x,x,8
CC(NC(=O)c1ccco1)c1ccc(-n2ccnc2)cc1 (stereo unspecified),x,x,-5,-3,x
CCOc1cc(C2C3=C(CC(C)(C)CC3=O)Nc3n[nH]c(C)c32)ccc1O (stereo unspecified),-6,-2,-20,-1,5
COc1cc(/C=N/NC(=O)CN(CCc2ccccc2)S(=O)(=O)c2ccc(NC(C)=O)cc2)cc(OC)c1OC,60*,0,7,-9,8
CCCOc1ccccc1C1C(C(=O)OC)=CN(C(C)C)C=C1C(=O)OC,100*,0,17,-2,-21
COc1cccc(-c2nnc(NC(=O)c3ccc(S(=O)(=O)N4CCOCC4)cc3)o2)c1,96*,2,-97,-1,x
O/N=C/c1ccc(OCc2ccccc2)c(Br)c1,57*,-1,11,0,9
OC(c1ccccc1)(c1nc(-c2ccccc2)cs1)C(F)(F)F (stereo unspecified),x,x,x,2,x
COc1ccccc1N=Nc1nc(-c2ccccc2)c(-c2ccccc2)[nH]1,67*,-1,46,23,-2
O=C(Cn1ncc2c3ccccc3n(Cc3ccccc3)c2c1=O)NCCCN1CCCC1=O,x,x,9,-1,-19
COc1ccc(NC(=S)N2CCCC(c3nc4ccc(C)cc4[nH]3)C2)cc1 (stereo unspecified),94*,4,6,-1,-2
SMILES,Lmaj promast,Redox H2O2 prof,T cruzi inh,MPTP block,Lipid droplet
C=CCOc1ccc(CN(C)c2ccc(S(=O)(=O)N3CCN(C)CC3)cc2[N+](=O)[O-])cc1,x,x,x,0,x
Cc1ccc(NS(=O)(=O)c2ccc(C)c(NC(=S)NCCN3CCOCC3)c2)c(C)c1,x,x,x,0,x
Cc1onc(-c2ccccc2Cl)c1C(=O)N1CCN(c2nc3ccccc3s2)CC1,51*,-1,13,0,-22
CN(C)CCCNS(=O)(=O)c1ccc(N2CCC(c3ccc(Cl)cc3)=N2)cc1,100*,0,72*,x,22
CC(C)=CCN1CCN(CCC2=C(C)CCCC2(C)C)CC1CCO (stereo unspecified),80*,-1,18,0,-4
CN(CCO)C1=NS(=O)(=O)c2cc([N+](=O)[O-])ccc21,0,0,13,-2,3
